The results in this text go back to the array DNA melting data of Ke et al. (doi:10.1101/2024.01.08.574731).

The nature of data set [1]: folding enthalpy; higher = less favourable; fluorescence melt of hairpins on a sequencing array, two-state fit. Conditions: sodium 0.088 M. An outline of the steps:
(§1)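 Folding enthalpy and melting temperature come from bootstrapped two-state fits to Cy3 fluorescence of library hairpins carrying annealed Cy3 and quencher oligos on a sequenced MiSeq flow cell. Imaging was done in 50 mM Na-HEPES pH 8.0, 25 mM NaCl, stepping by 2.5 °C up to 60 °C, and signals were normalised to pre-quench Cy3 and to control constructs. Results of four replicates were combined by inverse variance, and fitted temperatures were raised by 9.35 °C to match UV melts.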

Data set [2] is described as follows: melting temperature; fluorescence melt of hairpins on a sequencing array, two-state fit, raised by 9.35 °C to match UV melts. Conditions: sodium 0.088 M. An outline of the steps: as §1

Turning to GATCTTGAAGAAGATC ((((((....)))))), the folding enthalpy in data set [1] is -25.9 kcal/mol. For the same sequence, the Tm in data set [2] stood at 44.3 °C.
The corresponding values for GATCTTGAATAAGATC ((((((....)))))) are -31.9 kcal/mol and 49.3 °C.
The corresponding values for GATCTTGATAAGATC ((((((...)))))) are -21.6 kcal/mol and 43.6 °C.
Taken in the same sequence, the figures for GATCTTGCAAAAGATC ((((((....)))))) were -37.5 kcal/mol and 53.5 °C.
For the sequence GATCTTGCAAAGATC ((((((...)))))), the folding enthalpy in data set [1] was -41 kcal/mol. Moreover, the Tm in data set [2] was 55 °C.
Regarding GATCTTGCAGAAGATC ((((((....)))))), the folding enthalpy in data set [1] was -34.8 kcal/mol. Also, the Tm in data set [2] amounted to 46.8 °C.
Taken in the same sequence, the figures for GATCTTGCCCAAGATC ((((((....)))))) were -45.9 kcal/mol and 48.9 °C.
On to GATCTTGCGCAAGATC ((((((....)))))), for which the folding enthalpy in data set [1] is -54.1 kcal/mol. In addition, the Tm in data set [2] worked out at 55.5 °C.
On to GATCTTGGAAACAAGACC (.(((((....))))).), for which the folding enthalpy in data set [1] is -17.4 kcal/mol. Moreover, in data set [2], the Tm turned out to be 35.2 °C.
Taken in the same sequence, the figures for GATCTTGGAAACAAGGTC ((.((((....)))).)) were -33.9 kcal/mol and 44.2 °C.
Taken in the same sequence, the figures for GATCTTGGAAACGAGATC (((((.(....).))))) were -36.7 kcal/mol and 44.2 °C.
The corresponding values for GATCTTGGATAAGATC ((((((....)))))) are -30.6 kcal/mol and 49.4 °C.
Take GATCTTGGCAAAGATC ((((((....)))))): the folding enthalpy in data set [1] was -38.9 kcal/mol. Besides, the Tm in data set [2] worked out at 53.2 °C.
As to GATCTTGGCAAGATC ((((((...)))))), the folding enthalpy in data set [1] is -46.1 kcal/mol. The Tm in data set [2] amounted to 48.2 °C.
Taken in the same sequence, the figures for GATCTTGTAAAAGATC ((((((....)))))) were -41.1 kcal/mol and 52.8 °C.
The corresponding values for GATCTTGTAGAAGATC ((((((....)))))) are -27.5 kcal/mol and 46.4 °C.
Taken in the same sequence, the figures for GATCTTGTCAAGATC ((((((...)))))) were -34.2 kcal/mol and 47.4 °C.
GATCTTGTCCAAGATC ((((((....)))))): the folding enthalpy in data set [1] was -34.2 kcal/mol. The Tm in data set [2] worked out at 50.1 °C.
Taken in the same sequence, the figures for GATCTTGTGTAAGATC ((((((....)))))) were -34.6 kcal/mol and 43.6 °C.
The corresponding values for GATCTTGTTTAAGATC ((((((....)))))) are -32.1 kcal/mol and 45.8 °C.
Consider GATCTTTAAAAAGATC ((((((....)))))), for which the folding enthalpy in data set [1] was -34.8 kcal/mol. In addition, the Tm in data set [2] is 40.5 °C.
Taken in the same sequence, the figures for GATCTTTAGAAGATC ((((((...)))))) were -24.7 kcal/mol and 38.7 °C.
Taken in the same sequence, the figures for GATCTTTATAAGATC ((((((...)))))) were -33.3 kcal/mol and 44 °C.
Taken in the same sequence, the figures for GATCTTTATCAAGATC ((((((....)))))) were -29.4 kcal/mol and 39.3 °C.
Regarding GATCTTTCAAAAGATC ((((((....)))))), the folding enthalpy in data set [1] was -32.2 kcal/mol. For the same sequence, the Tm in data set [2] was 42.2 °C.
With GATCTTTCCAAGATC ((((((...)))))), the folding enthalpy in data set [1] was -37.1 kcal/mol. The Tm in data set [2] is 47.7 °C.
On to GATCTTTCCTAAGATC ((((((....)))))), for which, in data set [1], the folding enthalpy was -34.2 kcal/mol. In addition, the Tm in data set [2] turned out to be 45.1 °C.
The corresponding values for GATCTTTCGAAGATC ((((((...)))))) are -28.7 kcal/mol and 40.7 °C.
Take GATCTTTCTAAAGATC ((((((....)))))): the folding enthalpy in data set [1] is -37.7 kcal/mol. In addition, in data set [2], the Tm amounted to 47.3 °C.
The corresponding values for GATCTTTCTGAAGATC ((((((....)))))) are -36 kcal/mol and 45.2 °C.
Taken in the same sequence, the figures for GATCTTTGCAAAGATC ((((((....)))))) were -57.2 kcal/mol and 50.9 °C.
Taken in the same sequence, the figures for GATCTTTGCCAAGATC ((((((....)))))) were -29.7 kcal/mol and 42.5 °C.
As for GATCTTTGCGAAGATC ((((((....)))))), the folding enthalpy in data set [1] was -45.8 kcal/mol. Besides, the Tm in data set [2] was 47.6 °C.
The corresponding values for GATCTTTGCTAAGATC ((((((....)))))) are -35.8 kcal/mol and 46 °C.
As to GATCTTTTAAAAGATC ((((((....)))))), the folding enthalpy in data set [1] was -39.2 kcal/mol. The Tm in data set [2] was 45.9 °C.
On to GATCTTTTAAAGATC ((((((...)))))), for which the folding enthalpy in data set [1] was -30.9 kcal/mol. The Tm in data set [2] was determined as 43.8 °C.
Consider GATCTTTTACAAGATC ((((((....)))))), for which, in data set [1], the folding enthalpy was -31.9 kcal/mol. In addition, the Tm in data set [2] was determined as 42.8 °C.
